Calls of active or inactive are those of the source. The calls are words filed in the database; no cut-off is given here.
Legend:
[1] = molecular target: Acetylcholinesterase (Homo sapiens, UniProt P22303); test: Inhibition of acetylcholinesterase (unknown origin)
[2] = Cytotoxicity against […] cells assessed as decrease in cell viability up to 10 uM preincubated for 30 mins followed by LPS stimulation and measured after 24 hrs by MTT assay; type: cell-based
Outline: (§1)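 BV-2 cells grown 24 h, then treated with compound (0.5, 2.5, 10.0 µM) for 30 min, with or without LPS (1.0 µg/mL), for a further 24 h. MTT (5 mg/mL) added for 4 h, formazan dissolved in DMSO, A490 read. Viability given as percent of untreated cells. Triplicate wells; three independent experiments.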

[3] = species on record: Homo sapiens; test: Anti-inflammatory activity in […] cells assessed as inhibition of LPS-stimulated NO release preincubated for 30 mins followed by LPS stimulation and measured after 24 hrs by Griess reagent based assay; type: functional, cell-based
[4] = molecular target: Acetylcholinesterase (Electrophorus electricus, UniProt O42275); test: Inhibition of electric eel AChE using acetylthiocholine iodide as substrate after 15 mins by Ellman's method
[5] = species on record: Homo sapiens; test: Anti-inflammatory activity in […] cells assessed as inhibition of LPS-stimulated TNFalpha release at 0.5 uM preincubated for 30 mins followed by LPS stimulation and measured after 24 hrs by ELISA; type: functional, cell-based
Outline: (§2)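 Confluent BV-2 cells in DMEM preincubated 30 min with compound, tested over 0.5–10 µM, then stimulated with LPS (1.0 µg/mL) for 24 h. Released TNF-α measured by ELISA following kit instructions. Triplicate wells; mean ± SD of three independent experiments.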

[6] = molecular target: T1, Amyloid-beta precursor protein (Homo sapiens, UniProt P05067); test: Inhibition of human amyloid beta (1 to 42) self-induced aggregation after 24 hrs by Thioflavin T based fluorometric assay
Outline: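 Self-induced Aβ1-42 aggregation (25 µM peptide) in phosphate buffer, pH 7.4, for 24 h at 37 °C with varying compound concentrations. Aggregation read by ThT fluorescence (5 µM ThT, glycine-NaOH pH 8.5).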

[7] = Anti-inflammatory activity in […] cells assessed as inhibition of LPS-stimulated TNFalpha release at 10 uM preincubated for 30 mins followed by LPS stimulation and measured after 24 hrs by ELISA relative to control; type: functional; conditions: BV-2; outline: as §2
[8] = Cytotoxicity against […] cells assessed as decrease in cell viability up to 10 uM measured after 24 hrs by MTT assay; type: cell-based; outline: as §1
[9] = Effective permeability of the compound in PBS/EtOH at 100 ug/ml after 18 hrs by PAMPA; type: ADME; conditions: read-out: Peff
[10] = molecular target: T2, Acetylcholinesterase (Rattus norvegicus, UniProt P37136); test: Inhibition of rat cortex AChE using acetylthiocholine iodide as substrate after 15 mins by Ellman's method
T2 sequence (P37136 whole entry): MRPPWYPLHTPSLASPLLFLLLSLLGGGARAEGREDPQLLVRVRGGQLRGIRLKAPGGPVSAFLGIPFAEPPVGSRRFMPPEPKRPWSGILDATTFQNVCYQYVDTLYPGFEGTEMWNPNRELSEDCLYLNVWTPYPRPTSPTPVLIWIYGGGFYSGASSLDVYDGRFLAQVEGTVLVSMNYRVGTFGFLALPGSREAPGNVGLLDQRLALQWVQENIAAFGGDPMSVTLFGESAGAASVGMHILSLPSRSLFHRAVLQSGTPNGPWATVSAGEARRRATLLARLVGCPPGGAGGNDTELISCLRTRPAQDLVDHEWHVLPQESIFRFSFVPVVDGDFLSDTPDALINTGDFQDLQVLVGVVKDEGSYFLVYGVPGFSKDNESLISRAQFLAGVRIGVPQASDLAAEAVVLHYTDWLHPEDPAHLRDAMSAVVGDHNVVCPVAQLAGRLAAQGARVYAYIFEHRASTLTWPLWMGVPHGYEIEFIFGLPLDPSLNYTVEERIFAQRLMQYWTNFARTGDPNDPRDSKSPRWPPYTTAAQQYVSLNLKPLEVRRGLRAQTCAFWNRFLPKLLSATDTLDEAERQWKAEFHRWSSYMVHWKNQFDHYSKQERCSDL

[11] = Disaggregation of Cu2+ induced preformed fibrils of human amyloid beta (1 to 42) at 25 uM after 24 hrs by Thioflavin T based fluorometric assay relative to control
Outline: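 Aβ1-42 (25 µM) with Cu2+ (25 µM) in HEPES buffer pre-aggregated 24 h at 37 °C. Compound (25 µM) then added for a further 24 h at 37 °C. Fibril content measured by ThT fluorescence (glycine-NaOH, pH 8.5). Triplicate; three independent experiments.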

[12] = Anti-inflammatory activity in […] cells assessed as inhibition of LPS-stimulated NO release at 10 uM preincubated for 30 mins followed by LPS stimulation and measured after 24 hrs by Griess reagent based assay relative to control; type: functional; conditions: BV-2
Outline: (§3)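 BV-2 cells cultured 24 h in DMEM (10% FBS, glutamine, pyruvate, pen/strep) at 37 °C, 5% CO2. Compound (DMSO stock diluted in PBS) added 30 min before LPS (1.0 µg/mL), then 24 h. Nitrite in supernatant measured by Griess reagent for 10 min at room temperature, A540, against a NaNO2 standard curve. Triplicate wells; mean ± SD of three independent experiments.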

[13] = Anti-inflammatory activity in […] cells assessed as inhibition of LPS-stimulated NO release at 2.5 uM preincubated for 30 mins followed by LPS stimulation and measured after 24 hrs by Griess reagent based assay relative to control; type: functional; conditions: BV-2; outline: as §3
[14] = Antioxidant activity assessed as trolox equivalent of APPH-induced radical scavenging activity at 5 uM preincubated for 15 mins followed by AAPH addition measured every minute for 90 mins by ORAC fluorescein assay; type: functional
Outline: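 ORAC-FL in 75 mM phosphate buffer, pH 7.4. Fluorescein (150 nM final) and sample (tested at 1–10 µM) incubated 15 min at 37 °C. AAPH (12 mM final) then added, and fluorescence (ex 485/em 535 nm) read every minute for 90 min. Trolox standard 1–8 µM; result expressed as µM Trolox equivalent per µM compound. Duplicate wells; three independent experiments.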

[15] = Effect on NO release in […] cells up to 10 uM after 24 hrs by Griess reagent based assay; type: ADME, cell-based
Outline: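 BV-2 cells in DMEM treated with compound alone, without LPS, up to 10 µM. Nitrite in culture supernatant measured by Griess reagent (A540) against a NaNO2 standard curve. Mean ± SD of three independent experiments.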

[16] = molecular target: Butyrylcholinesterase (Rattus norvegicus, UniProt Q9JKC1); test: Inhibition of rat serum BuChE using butyrylthiocholine iodide as substrate after 15 mins by Ellman's method; type: ADME
[17] = Inhibition of Cu2+ induced human amyloid beta (1 to 42) aggregation at 25 uM after 24 hrs by Thioflavin T based fluorometric assay relative to control
Outline: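 Aβ1-42 (25 µM) and Cu2+ (25 µM) in HEPES buffer (20 mM, pH 6.6, 150 mM NaCl), with or without compound (25 µM final), incubated 24 h at 37 °C. ThT (5 µM) in glycine-NaOH, pH 8.5, added and fluorescence read. Triplicate; three independent experiments.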

[18] = Effect on TNFalpha release in […] cells up to 10 uM after 24 hrs by ELISA; type: ADME, cell-based
Outline: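 BV-2 cells exposed to compound up to 10 µM with no added LPS. TNF-α in the medium measured by ELISA. Mean ± SD of three independent experiments.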

[19] = Anti-inflammatory activity in […] cells assessed as inhibition of LPS-stimulated TNFalpha release at 2.5 uM preincubated for 30 mins followed by LPS stimulation and measured after 24 hrs by ELISA relative to control; type: functional; conditions: BV-2; outline: as §2
[20] = molecular target: T1, Amyloid-beta precursor protein; test: Disaggregation of self-induced preformed fibrils of human amyloid beta (1 to 42) at 25 uM after 24 hrs by Thioflavin T based fluorometric assay relative to control
Outline: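 Aβ1-42 diluted in HEPES buffer (20 mM, pH 6.6, 150 mM NaCl) and pre-aggregated 24 h at 37 °C. Compound (25 µM) then added for another 24 h at 37 °C on a sealed plate. Remaining fibrils read by ThT fluorescence in glycine-NaOH, pH 8.5. Triplicate; three independent experiments.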

[21] = molecular target: T1, Amyloid-beta precursor protein; test: Inhibition of human amyloid beta (1 to 42) self-induced aggregation at 25 uM after 24 hrs by Thioflavin T based fluorometric assay relative to control
Outline: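 Aβ1-42 (25 µM final) incubated with compound (25 µM final) in 50 mM phosphate buffer, pH 7.4, for 24 h at 37 °C under a sealing film. ThT (5 µM) in 50 mM glycine-NaOH, pH 8.5, then added and fluorescence measured. Triplicate; mean ± SD of three independent experiments.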

[22] = species on record: Homo sapiens; test: Anti-inflammatory activity in […] cells assessed as inhibition of LPS-stimulated TNFalpha release preincubated for 30 mins followed by LPS stimulation and measured after 24 hrs by ELISA; type: functional, cell-based; outline: as §2
[23] = molecular target: T2, Acetylcholinesterase; test: Inhibition of rat AChE
Outline: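 Ellman assay using 5% rat cortex homogenate, preincubated 5 min with iso-OMPA (4.0 mmol/L) to block BuChE. Acetylthiocholine iodide (1 mmol/L) with inhibitor dilutions in phosphate buffer ([…], pH 7.40), incubated 15 min at 37 °C. Stopped with 0.2% DTNB, absorbance read at 405 nm. IC50 as mean of three independent experiments, each in triplicate.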

T1 sequence (P05067 whole entry): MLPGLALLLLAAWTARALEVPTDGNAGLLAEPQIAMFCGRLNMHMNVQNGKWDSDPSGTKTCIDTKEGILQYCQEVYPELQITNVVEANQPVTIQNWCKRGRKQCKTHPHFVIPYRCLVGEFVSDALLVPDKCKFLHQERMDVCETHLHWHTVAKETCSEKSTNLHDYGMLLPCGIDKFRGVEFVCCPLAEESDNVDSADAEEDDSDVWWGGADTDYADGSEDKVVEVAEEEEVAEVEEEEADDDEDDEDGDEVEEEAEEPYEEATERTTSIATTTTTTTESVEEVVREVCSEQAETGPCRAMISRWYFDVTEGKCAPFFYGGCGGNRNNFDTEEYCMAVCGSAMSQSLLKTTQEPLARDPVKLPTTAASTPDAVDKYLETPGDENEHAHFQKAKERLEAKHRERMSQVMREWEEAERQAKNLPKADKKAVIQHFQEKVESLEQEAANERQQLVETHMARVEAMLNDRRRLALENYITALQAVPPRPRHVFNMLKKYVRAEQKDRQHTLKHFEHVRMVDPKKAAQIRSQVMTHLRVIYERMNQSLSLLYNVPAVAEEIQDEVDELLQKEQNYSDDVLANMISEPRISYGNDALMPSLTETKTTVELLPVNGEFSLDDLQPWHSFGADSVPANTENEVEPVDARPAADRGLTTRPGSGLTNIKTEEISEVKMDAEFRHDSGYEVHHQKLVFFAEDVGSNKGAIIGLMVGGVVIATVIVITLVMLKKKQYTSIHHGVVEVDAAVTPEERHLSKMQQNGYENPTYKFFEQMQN
Acetylcholinesterase (Electrophorus electricus, UniProt O42275), sequence (O42275 whole entry): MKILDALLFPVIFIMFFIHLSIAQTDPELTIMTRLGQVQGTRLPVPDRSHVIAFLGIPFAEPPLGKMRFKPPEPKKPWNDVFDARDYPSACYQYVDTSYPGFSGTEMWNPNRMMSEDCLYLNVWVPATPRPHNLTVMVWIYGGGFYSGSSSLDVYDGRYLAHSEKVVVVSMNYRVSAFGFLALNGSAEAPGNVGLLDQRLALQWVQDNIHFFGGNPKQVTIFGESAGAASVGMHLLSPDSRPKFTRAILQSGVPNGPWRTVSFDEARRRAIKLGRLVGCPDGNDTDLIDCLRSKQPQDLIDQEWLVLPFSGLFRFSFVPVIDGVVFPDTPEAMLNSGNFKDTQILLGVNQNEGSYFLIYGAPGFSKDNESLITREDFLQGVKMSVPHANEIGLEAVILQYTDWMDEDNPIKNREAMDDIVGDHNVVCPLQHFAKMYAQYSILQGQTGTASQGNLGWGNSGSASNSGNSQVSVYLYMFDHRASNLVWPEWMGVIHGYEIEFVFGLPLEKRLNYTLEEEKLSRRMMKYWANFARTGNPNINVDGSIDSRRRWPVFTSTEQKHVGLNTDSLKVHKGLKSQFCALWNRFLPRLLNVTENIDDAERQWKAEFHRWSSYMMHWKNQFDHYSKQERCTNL
Butyrylcholinesterase, sequence (Q9JKC1 whole entry): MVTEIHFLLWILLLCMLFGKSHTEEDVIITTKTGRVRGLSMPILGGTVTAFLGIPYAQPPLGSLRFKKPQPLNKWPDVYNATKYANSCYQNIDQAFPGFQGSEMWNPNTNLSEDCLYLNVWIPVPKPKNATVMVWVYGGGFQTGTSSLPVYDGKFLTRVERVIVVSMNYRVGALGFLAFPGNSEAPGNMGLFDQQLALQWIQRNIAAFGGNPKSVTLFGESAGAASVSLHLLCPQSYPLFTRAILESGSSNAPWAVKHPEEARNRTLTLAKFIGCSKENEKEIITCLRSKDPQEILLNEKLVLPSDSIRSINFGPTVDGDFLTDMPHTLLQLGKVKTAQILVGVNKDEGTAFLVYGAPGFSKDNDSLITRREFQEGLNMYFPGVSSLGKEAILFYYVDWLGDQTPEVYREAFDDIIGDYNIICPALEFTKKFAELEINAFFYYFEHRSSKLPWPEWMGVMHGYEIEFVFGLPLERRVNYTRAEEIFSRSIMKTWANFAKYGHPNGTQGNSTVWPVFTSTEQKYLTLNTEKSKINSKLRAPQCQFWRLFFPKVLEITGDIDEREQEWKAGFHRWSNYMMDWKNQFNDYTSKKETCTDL
Acetylcholinesterase (Homo sapiens, UniProt P22303), sequence (P22303 whole entry): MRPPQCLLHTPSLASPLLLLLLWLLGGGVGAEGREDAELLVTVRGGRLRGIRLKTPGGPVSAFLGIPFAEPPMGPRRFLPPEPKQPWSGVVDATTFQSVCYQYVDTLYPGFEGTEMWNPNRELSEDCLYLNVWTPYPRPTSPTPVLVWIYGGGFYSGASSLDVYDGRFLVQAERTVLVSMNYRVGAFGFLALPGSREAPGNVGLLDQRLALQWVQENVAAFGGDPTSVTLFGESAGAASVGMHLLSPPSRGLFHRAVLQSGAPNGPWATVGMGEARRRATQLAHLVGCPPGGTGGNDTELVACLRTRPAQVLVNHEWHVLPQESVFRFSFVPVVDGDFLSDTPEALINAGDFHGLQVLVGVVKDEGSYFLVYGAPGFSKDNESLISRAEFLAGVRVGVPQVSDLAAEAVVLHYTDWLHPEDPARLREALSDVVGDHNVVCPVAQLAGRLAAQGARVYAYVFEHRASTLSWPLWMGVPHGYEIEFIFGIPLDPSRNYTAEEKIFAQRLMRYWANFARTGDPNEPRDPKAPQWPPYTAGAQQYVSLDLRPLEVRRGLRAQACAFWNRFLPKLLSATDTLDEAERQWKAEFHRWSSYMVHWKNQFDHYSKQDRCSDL

| Structure (SMILES) | Activity [2] | inhibition [3] | IC50 [4] [µM] | inhibition [5] | IC50 [6] [µM] | inhibition at 10 µM [7] [%] | Activity [8] | IC50 [10] [µM] | Activity [11] [%] | inhibition at 10 µM [12] [%] | inhibition at 2.5 µM [13] [%] | Activity [14] [equiv] | Activity [15] | IC50 [16] [µM] | inhibition [17] [%] | Activity [18] | inhibition at 2.5 µM [19] [%] | Activity [20] [%] | inhibition [21] [%] | inhibition [22] | further results |
| --- | --- | --- | --- | --- | --- | --- | --- | --- | --- | --- | --- | --- | --- | --- | --- | --- | --- | --- | --- | --- | --- |
| O=C(O)c1ccccc1O [SALICYLIC ACID] |  |  |  |  |  |  |  |  |  |  |  |  |  |  |  |  |  |  |  |  | IC50 [1]: 346 µM |
| CCN(CCCCCCNC(=O)c1cc(O)c(C(=O)NCCCCCCN(CC)Cc2ccccc2OC)cc1O)Cc1ccccc1OC | Non-Toxic | Dose-dependent effect | 6.75 | inactive | 3.31 | 50.6 | Non-Toxic | 1.68 | 85.3 | 63.3 | 33.3 | 1.43 | Non-Toxic | > 100 | 89.9 | Non-Toxic | 20.6 | 83.8 | 99.6 | Dose-dependent effect | Papp at 18 h, 100 ug/ml [9]: 5.54 ×10⁻⁶ cm/s |
| COc1ccccc1CN(C)CCCCNC(=O)c1cc(O)c(C(=O)NCCCCN(C)Cc2ccccc2OC)cc1O | Non-Toxic | Dose-dependent effect | 5.87 | inactive | 3.45 | 59.4 | Non-Toxic | 7.37 | 76.3 | 57.5 | 36.7 | 0.64 | Non-Toxic | 19.2 | 65.4 | Non-Toxic | 32.9 | 80.3 | 98.6 | Dose-dependent effect |  |
| CCN(CCCCCCNC1=CC(=O)C(NCCCCCCN(CC)Cc2ccccc2OC)=CC1=O)Cc1ccccc1OC [MEMOQUIN] |  |  |  |  |  |  |  |  |  |  |  | 0.77 |  |  |  |  |  |  |  |  | IC50 [23]: 0.00155 µM |
| CCN(CCCNC(=O)c1cc(O)c(C(=O)NCCCN(CC)Cc2ccccc2OC)cc1O)Cc1ccccc1OC | Non-Toxic | Dose-dependent effect | 11.4 | inactive | 2.41 | 41.1 | Non-Toxic | 0.67 | 73.1 | 50.8 | 35 | 1.1 | Non-Toxic | > 100 | 88.8 | Non-Toxic | 28.2 | 77.3 | 98.2 | Dose-dependent effect | Papp at 18 h, 100 ug/ml [9]: 4.23 ×10⁻⁶ cm/s |
